From PMC3253528 (Journal of the American Chemical Society, 2011)
“And” between values parts separate entries of the source, which are not always exact repeats. Equal values may be shown once.

Experiments:
[1] = target: T1, caspase-3 (Homo sapiens, UniProt P42574); assay: inhibition of mature caspase-3 by known aggregators; type: biochemical
T1 sequence (P42574 29-175 limits assumed): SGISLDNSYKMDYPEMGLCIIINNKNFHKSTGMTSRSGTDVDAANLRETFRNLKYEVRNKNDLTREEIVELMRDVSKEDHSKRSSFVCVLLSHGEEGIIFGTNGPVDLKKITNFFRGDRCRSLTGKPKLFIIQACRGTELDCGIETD
T1 sequence (P42574 176-277 limits assumed): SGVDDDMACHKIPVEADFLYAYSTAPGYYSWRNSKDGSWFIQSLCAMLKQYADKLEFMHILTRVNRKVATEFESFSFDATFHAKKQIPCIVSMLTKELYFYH

[2] = target: T2, procaspase-3 (Homo sapiens, UniProt P42574); assay: procaspase-3 self-activation assay; type: biochemical
T2 sequence (P42574 1-277): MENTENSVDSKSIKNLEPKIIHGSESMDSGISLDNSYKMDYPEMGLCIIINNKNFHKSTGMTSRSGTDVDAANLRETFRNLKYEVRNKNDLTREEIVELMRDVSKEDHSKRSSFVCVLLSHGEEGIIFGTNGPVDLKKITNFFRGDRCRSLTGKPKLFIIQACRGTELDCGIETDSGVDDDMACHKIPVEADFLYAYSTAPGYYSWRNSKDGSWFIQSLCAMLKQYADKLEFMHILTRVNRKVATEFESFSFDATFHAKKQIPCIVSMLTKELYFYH
Procedure, shortened: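 Known promiscuous enzyme-inhibiting aggregators (panel of six) were each tested for ability to activate wild-type procaspase-3. The self-activation assay is run at 37°C.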

[3] = dynamic light scattering; type: physicochemical; details: DLS conc. 50 μM

Nc1c(/N=N/c2ccc(-c3ccc(/N=N/c4cc(S(=O)(=O)O)c5ccccc5c4N)cc3)cc2)cc(S(=O)(=O)O)c2ccccc12 [Congo red]
inhibition of mature caspase-3 [1]: inhibited | activation of procaspase-3 by known aggregators [2]: no activation

O=C1OC(c2cc(I)c(O)c(I)c2)(c2cc(I)c(O)c(I)c2)c2ccccc21 [TIPT, 3′,3″,5′,5″-tetraiodophenolpthalein]
DLS Intensity ([3]; 25°C): 3903.5 kcps and 3903.5 ± 1423.0 kcps | Radius ([3]; 25°C): 71.1 nm and 71.1 ± 8.6 nm | DLS Intensity ([3]; 37°C): 3933.2 ± 1369.0 kcps | Radius ([3]; 37°C): 76.7 ± 7.8 nm
